Assay results as given in article PMC3654155 (Bioorganic & medicinal chemistry letters, 2013).

Experiments:
Rtt109 = conditions: ref [14], [20]; cited from earlier work
Rtt109-Vps75 [1] = molecular target: T1, Rtt109-Vps75 (Saccharomyces cerevisiae, UniProt Q07794); assay: Rtt109-Vps75 HAT reaction-rate assay with H3n21 peptide, released CoA quantified; format: biochemical; conditions: for Vmax, acetyl-CoA titration: 50 nM Rtt109-Vps75, 15 µM H3n21
T1 sequence (Q07794 1-436): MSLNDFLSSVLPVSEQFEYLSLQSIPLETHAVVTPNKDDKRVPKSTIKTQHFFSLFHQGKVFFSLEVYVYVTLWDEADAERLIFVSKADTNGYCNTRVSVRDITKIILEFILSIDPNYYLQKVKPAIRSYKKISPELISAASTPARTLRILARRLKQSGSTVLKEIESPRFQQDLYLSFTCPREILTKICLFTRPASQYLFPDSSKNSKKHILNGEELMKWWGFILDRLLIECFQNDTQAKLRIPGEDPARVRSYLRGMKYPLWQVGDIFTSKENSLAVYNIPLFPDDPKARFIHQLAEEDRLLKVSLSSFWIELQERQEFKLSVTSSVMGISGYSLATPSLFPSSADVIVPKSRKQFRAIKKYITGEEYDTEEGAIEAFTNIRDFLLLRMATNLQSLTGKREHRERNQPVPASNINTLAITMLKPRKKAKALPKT
T1 sequence (P53853 1-264 partner): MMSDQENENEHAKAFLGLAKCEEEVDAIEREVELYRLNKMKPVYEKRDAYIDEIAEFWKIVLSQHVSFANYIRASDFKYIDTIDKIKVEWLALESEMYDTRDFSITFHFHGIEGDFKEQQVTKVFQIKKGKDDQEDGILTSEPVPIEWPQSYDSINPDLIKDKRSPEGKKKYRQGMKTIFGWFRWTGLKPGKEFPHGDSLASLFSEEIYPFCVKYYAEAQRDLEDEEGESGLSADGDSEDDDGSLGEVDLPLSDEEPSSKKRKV

Rtt109-Vps75 [2] = molecular target: T1, Rtt109-Vps75; assay: Single-point HAT reactions, CoA formed by the end of a 30-minute reaction; format: biochemical; conditions: data not shown
Rtt109-Vps75 [3] = molecular target: T1, Rtt109-Vps75; assay: HAT-ELISA of H3K56 acetylation on; format: biochemical; conditions: 500 nM compound, 50 nM Rtt109, 50 nM Vps75, 30 min, 30°C
Saccharoyces cerevisiae [4] = assay: Sensitivity to the DNA damaging agent camptothecin; format: cell-based; conditions: data not shown
C. albicans [5] = assay: Cellular levels of H3K56ac; format: cell-based; conditions: data not shown
Rtt109-Vps75 [6] = molecular target: T1, Rtt109-Vps75; assay: Dialysis and time-course tests of tight binding to Rtt109-Vps75; format: biochemical
Gcn5 = Gcn5 (Saccharomyces cerevisiae, UniProt Q03330); assay: Gcn5 HAT reaction-rate assay with H3n21 peptide; format: biochemical
Procedure, shortened: (§1)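 Enzyme: 3.1 µg/ml (61 nM) Gcn5 or 15 µg/ml p300, with 15 µM H3n21 peptide. Enzyme and peptide pre-incubated with DMSO or test compound for 5 min at 30°C. Reactions started with 30 µM acetyl-CoA. Released CoA quantified every 2 min over the first 10 min. Rate derived by linear regression of product versus time. Compound capped at 100 µM. For p300, single-point assays were also run at 0.5–2 µM compound.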

p300 [7] = molecular target: T2, p300 (Homo sapiens, UniProt Q09472); assay: HAT-ELISA on; format: biochemical, mammalian; conditions: 500 nM compound, 15 µg/ml p300
Rtt109/Asf1 = Rtt109/Asf1 (Saccharomyces cerevisiae, UniProt Q07794); assay: HAT-ELISA of H3K56 acetylation on; format: biochemical; conditions: 500 nM compound, 50 nM Rtt109, 400 nM Asf1N, 30 min, 30°C
Procedure, shortened: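 Reaction mix: 50 nM Rtt109, 400 nM Asf1N and […] (H3-H4)2 tetramers, pre-incubated 5 min with DMSO or 500 nM test compound. Started with 15 µM acetyl-CoA, with water as the no-substrate control, then incubated 30 min at 30°C. H3K56ac detected by ELISA with H3K56ac-specific rabbit antiserum. Signal normalised to DMSO plus acetyl-CoA.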

C. albicans [8] = assay: Sensitivity to the DNA damaging agent camptothecin; format: cell-based; conditions: data not shown
Saccharoyces cerevisiae [9] = assay: Cellular levels of H3K56ac; format: cell-based; conditions: data not shown
p300 [10] = molecular target: T2, p300; assay: p300 HAT reaction-rate assay with H3n21 peptide; format: biochemical, mammalian
Procedure, shortened: as §1

[11] = Solubility limit in HAT assays; format: physicochemical; conditions: not tested above 100 µM

T2 sequence (Q09472 whole entry, species assumed): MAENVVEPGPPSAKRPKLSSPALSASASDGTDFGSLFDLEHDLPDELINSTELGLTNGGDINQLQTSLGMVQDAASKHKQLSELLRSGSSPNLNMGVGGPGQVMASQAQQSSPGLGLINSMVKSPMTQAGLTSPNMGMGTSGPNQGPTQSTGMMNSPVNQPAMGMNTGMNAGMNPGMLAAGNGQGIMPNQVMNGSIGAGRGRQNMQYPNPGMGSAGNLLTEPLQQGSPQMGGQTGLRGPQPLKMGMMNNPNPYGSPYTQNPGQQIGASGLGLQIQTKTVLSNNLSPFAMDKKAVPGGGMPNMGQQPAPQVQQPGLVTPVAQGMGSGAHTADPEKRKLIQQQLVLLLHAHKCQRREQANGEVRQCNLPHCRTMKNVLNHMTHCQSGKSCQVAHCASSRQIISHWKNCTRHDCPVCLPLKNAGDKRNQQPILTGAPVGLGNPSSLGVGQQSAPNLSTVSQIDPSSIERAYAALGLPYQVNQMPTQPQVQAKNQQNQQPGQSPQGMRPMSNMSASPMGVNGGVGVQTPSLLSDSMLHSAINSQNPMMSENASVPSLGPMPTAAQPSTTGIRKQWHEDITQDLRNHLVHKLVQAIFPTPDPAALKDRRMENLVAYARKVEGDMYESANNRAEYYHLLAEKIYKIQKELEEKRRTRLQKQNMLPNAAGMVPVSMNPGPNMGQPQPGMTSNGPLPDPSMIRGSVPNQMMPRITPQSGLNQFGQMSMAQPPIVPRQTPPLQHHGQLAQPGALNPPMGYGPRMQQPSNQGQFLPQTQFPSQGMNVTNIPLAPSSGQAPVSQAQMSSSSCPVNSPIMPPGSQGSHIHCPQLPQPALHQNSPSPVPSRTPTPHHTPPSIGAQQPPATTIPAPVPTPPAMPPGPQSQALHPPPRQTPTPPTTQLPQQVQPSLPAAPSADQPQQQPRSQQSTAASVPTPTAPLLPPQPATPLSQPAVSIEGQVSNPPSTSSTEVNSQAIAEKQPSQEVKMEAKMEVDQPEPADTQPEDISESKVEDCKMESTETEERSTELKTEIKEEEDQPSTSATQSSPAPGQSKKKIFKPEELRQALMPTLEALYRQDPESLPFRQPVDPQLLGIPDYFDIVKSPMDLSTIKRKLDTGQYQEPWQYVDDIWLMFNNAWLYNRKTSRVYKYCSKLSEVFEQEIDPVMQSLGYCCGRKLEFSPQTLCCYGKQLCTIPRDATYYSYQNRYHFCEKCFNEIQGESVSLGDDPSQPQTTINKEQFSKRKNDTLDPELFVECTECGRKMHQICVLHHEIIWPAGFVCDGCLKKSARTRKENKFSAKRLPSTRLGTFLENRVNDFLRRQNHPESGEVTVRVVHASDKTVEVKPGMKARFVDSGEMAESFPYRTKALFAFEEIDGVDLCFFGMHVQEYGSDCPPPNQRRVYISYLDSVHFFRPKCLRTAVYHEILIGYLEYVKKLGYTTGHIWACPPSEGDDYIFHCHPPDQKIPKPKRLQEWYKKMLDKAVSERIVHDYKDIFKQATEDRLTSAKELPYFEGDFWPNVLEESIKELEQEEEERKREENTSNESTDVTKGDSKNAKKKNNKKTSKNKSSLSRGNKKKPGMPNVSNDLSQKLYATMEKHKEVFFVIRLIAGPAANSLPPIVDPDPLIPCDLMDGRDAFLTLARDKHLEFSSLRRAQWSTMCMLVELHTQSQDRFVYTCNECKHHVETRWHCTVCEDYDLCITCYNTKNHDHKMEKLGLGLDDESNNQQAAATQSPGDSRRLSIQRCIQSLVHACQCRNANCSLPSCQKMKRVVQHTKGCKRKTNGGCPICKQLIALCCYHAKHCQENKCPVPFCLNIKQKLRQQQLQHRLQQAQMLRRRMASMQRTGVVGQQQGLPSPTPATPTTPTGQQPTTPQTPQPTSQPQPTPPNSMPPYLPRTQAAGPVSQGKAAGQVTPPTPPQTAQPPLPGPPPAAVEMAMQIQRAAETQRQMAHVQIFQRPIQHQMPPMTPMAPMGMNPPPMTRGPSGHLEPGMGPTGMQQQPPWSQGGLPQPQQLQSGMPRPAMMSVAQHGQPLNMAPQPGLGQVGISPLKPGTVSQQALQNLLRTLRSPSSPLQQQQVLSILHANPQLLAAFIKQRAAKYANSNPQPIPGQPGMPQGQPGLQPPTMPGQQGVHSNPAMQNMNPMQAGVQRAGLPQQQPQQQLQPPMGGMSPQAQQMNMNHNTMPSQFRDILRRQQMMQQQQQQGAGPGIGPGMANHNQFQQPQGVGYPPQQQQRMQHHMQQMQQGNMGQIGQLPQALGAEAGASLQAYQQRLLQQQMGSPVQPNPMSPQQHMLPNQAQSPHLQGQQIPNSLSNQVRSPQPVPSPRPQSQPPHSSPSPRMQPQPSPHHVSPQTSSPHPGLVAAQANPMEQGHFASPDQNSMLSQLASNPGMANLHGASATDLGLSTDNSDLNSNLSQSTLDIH
Gcn5, sequence (Q03330 whole entry): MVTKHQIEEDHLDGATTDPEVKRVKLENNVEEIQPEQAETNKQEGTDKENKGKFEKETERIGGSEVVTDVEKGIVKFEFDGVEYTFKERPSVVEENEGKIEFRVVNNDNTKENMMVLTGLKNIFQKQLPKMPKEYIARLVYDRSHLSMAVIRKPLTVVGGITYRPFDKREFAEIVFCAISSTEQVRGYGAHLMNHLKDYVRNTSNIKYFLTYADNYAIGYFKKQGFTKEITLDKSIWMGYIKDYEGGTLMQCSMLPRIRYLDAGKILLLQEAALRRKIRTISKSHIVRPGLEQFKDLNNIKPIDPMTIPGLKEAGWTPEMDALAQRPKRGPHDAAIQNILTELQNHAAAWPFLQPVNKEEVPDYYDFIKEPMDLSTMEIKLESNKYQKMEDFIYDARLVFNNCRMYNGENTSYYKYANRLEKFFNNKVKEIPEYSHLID

Structure (SMILES): CC(=O)N[C@@H](CCCCNC(=O)CSCCNC(=O)CCNC(=O)[C@H](O)C(C)(C)COP(=O)(O)OP(=O)(O)OC[C@H]1O[C@@H](n2cnc3c(N)ncnc32)[C@H](O)[C@@H]1OP(=O)(O)O)C(N)=O [Lys-CoA]
- effect on Rtt109 catalysis (Rtt109): do not affect Rtt109 catalysis

Structure (SMILES): CCC1(c2ccccc2)NC(=O)N(CC(=O)N(C)Cc2c(F)cccc2Cl)C1=O (stereo not shown) [SAR9]
- effect on reaction rates, dose response (Rtt109-Vps75 [1]; 100 nM – 1 µM compound, 50 nM Rtt109-Vps75): minimal inhibition even at the highest concentration tested
- inhibition of acetylation by Rtt109-Vps75 in single-point HAT reactions (Rtt109-Vps75 [2]): not as potent as compound 1

Structure (SMILES): CCCC1(c2ccccc2)NC(=O)N(CC(=O)N(C)Cc2c(F)cccc2Cl)C1=O (stereo not shown) [compound 1, N-[(2-chloro-6-fluorophenyl)methyl]-2-(2,5-dioxo-4-phenyl-4-propylimidazolidin-1-yl)-N-methylacetamide]
- inhibition of H3K56 acetylation by Rtt109-Vps75 (Rtt109-Vps75 [3]): inhibited acetylation
- effect on sensitivity to camptothecin (Saccharoyces cerevisiae [4]): have not observed that compound 1 is able to affect
- preference for inhibition of Rtt109 over p300 and Gcn5 (Rtt109-Vps75 [1]): greater than two order of magnitude preference
- Vmax, acetyl-CoA titration (Rtt109-Vps75 [1]; 30 µM compound 1): 1.46 ± 0.08 nM/s
- Vmax, acetyl-CoA titration (Rtt109-Vps75 [1]; 60 µM compound 1): 0.68 ± 0.09 nM/s
- inhibition of Rtt109-Vps75 in single point enzyme assay (Rtt109-Vps75 [1]; 0.5 – 2 µM compound): inhibited Rtt109
- effect on cellular levels of H3K56ac (C. albicans [5]): have not observed that compound 1 is able to affect
- time course of inhibition (Rtt109-Vps75 [6]; 1 µM Rtt109-Vps75 with 1.0 µM compound 1, incubated 0-60 minutes on ice): the degree of inhibition increased during the entire 60 minutes
- mode of inhibition (Rtt109-Vps75 [6]; from substrate titrations, dialysis and enzyme-concentration dependence): tight or perhaps irreversible inhibitor
- enzyme reaction rate remaining, Gcn5 (Gcn5; compound up to 100 µM, 61 nM Gcn5): ≥ 80 % activity
- inhibition of HAT activity of Gcn5 (Gcn5; dose response up to 100 µM): did not significantly inhibit
- inhibition of p300 HAT activity on (H3-H4)2 tetramers (p300 [7]): no inhibitory effect
- inhibition of H3K56 acetylation by Rtt109/Asf1 (Rtt109/Asf1): inhibited acetylation
- effect on sensitivity to camptothecin (C. albicans [8]): have not observed that compound 1 is able to affect
- effect on cellular levels of H3K56ac (Saccharoyces cerevisiae [9]): have not observed that compound 1 is able to affect
- inhibition of p300 in single point enzyme assay (p300 [10]; 0.5 – 2 µM compound): without inhibiting p300
- enzyme reaction rate remaining, p300 (p300 [10]; compound up to 100 µM, 15 µg/ml p300): ≥ 80 % activity
- inhibition of HAT activity of p300 (p300 [10]; dose response up to 100 µM): did not significantly inhibit
- solubility in assay [11]: solubility limitations
